Measurements as given in ChEMBL document CHEMBL1268869, “Structural optimization and biological evaluation of substituted bisphenol A derivatives as beta-amyloid peptide aggregation inhibitors” (J Med Chem, 2010).
Calls of active or inactive are those of the source. The calls are words filed in the database; no cut-off is given here.

Legend:
[1] = Inhibition of amyloid beta (1-42) aggregation by thioflavin T fluorescence method
Procedure, shortened: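 Compound (2 μL of 0.1–10.0 mM) was mixed with 4 μL of 50 μM Aβ1-42 in PBS pH 7.4 containing 11% ethanol, 2 h at room temperature. Then 40 μM ThT in PBS/10% ethanol was added. Fluorescence was read with excitation 430 nm and emission 488 nm.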

[2] = Inhibition of amyloid beta (12-28) fibrillation assessed as increase in beta-turn conformational component at 3:1 compound to protein ratio by CD spectroscopy assay; details: concentration not given here
Procedure, shortened: (§1)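 HFIP-treated Aβ12-28 was dissolved in 50% TFE/water at 80 μM, with compound at 1:3 protein:compound. CD spectra were taken in a 0.1 cm path cuvette. Secondary-structure content (helix, β-sheet, turn) was obtained by spectral deconvolution.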

[3] = Inhibition of amyloid beta (1 to 42) fibrillation after 5 days at -80 degC by PICUP assay
Procedure, shortened: (§2)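 Aβ1-42 was HFIP-treated, sonicated 30 min, dried under nitrogen and redissolved in water. Photo-crosslinking used Ru(bpy)3Cl2 and APS (Aβ/Ru/APS 1/4/80) under a 150 W xenon lamp for 3 s, then quench, 95 C for 5 min and 15% tricine SDS-PAGE. Monomer/(dimer+tetramer) band pixels were compared.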

[4] = Inhibition of amyloid beta (1 to 42) fibrillation after 5 days at 37 degC by PICUP assay; procedure, shortened: as §2
PC-12 [5] = assay: Neuroprotective activity against rat PC12 cells assessed as reversal of amyloid beta (1 to 42)-induced neuronal damage in at 3 uM after 48 hrs by MTT assay; type: functional
Procedure, shortened: (§3)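 Differentiated PC-12 cells (10 000/well) received compound diluted in Aβ1-42 solution (5% DMSO water stock), giving final 10 μM Aβ1-42 with 0–3 μM compound (0.01–3 μM; dose curve 0.003–3 μM), for 48 h. MTT absorbance at 570 nm was normalized to full-kill and media controls. 3 independent experiments × 3 replicates.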

[6] = Inhibition of amyloid beta (12-28) fibrillation assessed as increase in beta-sheet conformation at 3:1 compound to protein ratio by CD spectroscopy assay; details: concentration not given here; procedure, shortened: as §1
[7] = Inhibition of gamma-secretase by fluorogenic substrate assay
Procedure, shortened: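 Membrane protein (10 μg/well) was incubated with 6 μM fluorogenic substrate and compound in reaction buffer, 100 μL final, at 37 C for 5 h. Fluorescence was read at excitation 355 nm and emission 440 nm. L685,458 was the reference inhibitor. Dose-response curves were fitted by nonlinear regression.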

PC-12 [8] = assay: Neuroprotective activity against rat PC12 cells assessed as reversal of amyloid beta (1 to 42)-induced neuronal damage after 48 hrs by MTT assay; type: functional, cell-based; procedure, shortened: as §3
PC-12 [9] = assay: Cytotoxicity against rat PC12 cells at 1 uM by MTT assay; type: cell-based; details: pc-12, 1 µM
Procedure, shortened: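 Differentiated PC-12 cells in DMEM with 10% heat-inactivated FBS and 2 mM L-glutamine, 37 C, 5% CO2. Plated at 10 000 cells/well and treated 24 h later with compound diluted in medium (0.1 nM to 100 μM) for 48 h. MTT read at 570 nm. Viability scaled between media and 5 μM staurosporine controls. At least 3 independent experiments × 3 replicates.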

[10] = Inhibition of amyloid beta (1 to 42) fibrillation after 27 days by AFM assay; details: in the assay text read “after 17 days” for “after 27 days”
Procedure, shortened: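 For fibril formation, 200 μM Aβ1-42 in water/DMSO was kept 17 days at 37 C. These fibrils were then incubated with compound (10 mM stock) or DMSO for 27 days at 37 C. Samples were diluted 5-fold in water, dried on mica and imaged by tapping-mode AFM.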

PC-12 [11] = assay: Neuroprotective activity against rat PC12 cells assessed as reversal of amyloid beta (1 to 42)-induced neuronal damage in at 1 uM after 48 hrs by MTT assay; type: functional; procedure, shortened: as §3
[12] = Inhibition of amyloid beta (12-28) fibrillation assessed as decrease in alpha-helix component at 3:1 compound to protein ratio by CD spectroscopy assay; details: concentration not given here

Compound | IC50 ([1]; read-out: IC50) [µM] | IC50 [1] | other results
CN1CCN(CC(O)COc2c(Br)cc(C(C)(C)c3cc(Br)c(OCC(O)CN4CCN(C)CC4)c(Br)c3)cc2Br)CC1 (stereo not drawn) | 23 |  | 
Cc1cc(C(C)(C)c2cc(C)c(OCC(O)CN3CCOCC3)c(C)c2)cc(C)c1OCC(O)CN1CCOCC1 (stereo not drawn) |  | Not Active | 
Cc1cc(C2(c3cc(C)c(OCC(O)CN4CCOCC4)c(C)c3)CCCCC2)cc(C)c1OCC(O)CN1CCOCC1 (stereo not drawn) |  | Not Active | 
OC(COc1c(Br)cc(C(c2cc(Br)c(OCC(O)CN3CCOCC3)c(Br)c2)(C(F)(F)F)C(F)(F)F)cc1Br)CN1CCOCC1 (stereo not drawn) |  | Not Active | 
Cc1cc(C(C)(C)c2cc(C)c(OCC(O)CN3CCCCC3)c(C)c2)cc(C)c1OCC(O)CN1CCCCC1 (stereo not drawn) | 43 |  | 
CC(C)(c1cc(Br)c(OCC(O)CN2CCOCC2)c(Br)c1)c1cc(Br)c(OCC(O)CN2CCOCC2)c(Br)c1 (stereo not drawn) | 26 |  | 
Cc1cc(C(C)(C)c2cc(C)c(OCC(O)CN3CCN(C)CC3)c(C)c2)cc(C)c1OCC(O)CN1CCN(C)CC1 (stereo not drawn) |  | Not Active | 
Cc1cc(C(C)(C)c2cc(C)c(OCC(O)CN3CCCC3)c(C)c2)cc(C)c1OCC(O)CN1CCCC1 (stereo not drawn) | 11 |  | 
Cc1cc(C(C)(C)c2cc(C)c(OCC(O)CN3CCN(Cc4ccccc4)CC3)c(C)c2)cc(C)c1OCC(O)CN1CCN(Cc2ccccc2)CC1 (stereo not drawn) | 6.2 |  | 
CN1CCN(CC(O)COc2c(Br)cc(C(c3cc(Br)c(OCC(O)CN4CCN(C)CC4)c(Br)c3)(C(F)(F)F)C(F)(F)F)cc2Br)CC1 (stereo not drawn) | 24 |  | 
Cc1cc(C2(c3cc(C)c(OCC(O)CN4CCN(C)CC4)c(C)c3)CCCCCC2)cc(C)c1OCC(O)CN1CCN(C)CC1 (stereo not drawn) | 32 |  | 
Cc1cc(C)cc(NCC(O)COc2c(C)cc(C(C)(C)c3cc(C)c(OCC(O)CNc4cc(C)cc(C)c4)c(C)c3)cc2C)c1 (stereo not drawn) |  | Not Active | 
CC(C)(c1cc(Br)c(OCC(O)CN2CCC3(CC2)OCCO3)c(Br)c1)c1cc(Br)c(OCC(O)CN2CCC3(CC2)OCCO3)c(Br)c1 (stereo not drawn) | 4.7 |  | 
CC(c1cc(Br)c(OCC(O)CN2CCN(C)CC2)c(Br)c1)c1cc(Br)c(OCC(O)CN2CCN(C)CC2)c(Br)c1 (stereo not drawn) | 25 |  | 
Cc1cc(C2(c3cc(C)c(OCC(O)CN4CCOCC4)c(C)c3)CCCC2)cc(C)c1OCC(O)CN1CCOCC1 (stereo not drawn) |  | Not Active | 
CN1CCN(CC(O)COc2ccc(C(C)(C)c3ccc(OCC(O)CN4CCN(C)CC4)cc3)cc2)CC1 (stereo not drawn) |  | Not Active | 
CC(C)(c1ccc(OCC(O)CN2CCCCC2)cc1)c1ccc(OCC(O)CN2CCCCC2)cc1 (stereo not drawn) | 110 |  | 
CN1CCN(CC(O)COc2ccc(C3(c4ccc(OCC(O)CN5CCN(C)CC5)c(Br)c4)CCCCC3)cc2Br)CC1 (stereo not drawn) | 13 |  | 

Compound | IC50 ([1]; read-out: IC50) [µM] | IC50 [1] | other results
Cc1cc(C(C)(C)c2cc(C)c(OCC(O)CNc3ccc(C(C)(C)C)cc3)c(C)c2)cc(C)c1OCC(O)CNc1ccc(C(C)(C)C)cc1 (stereo not drawn) |  | Not Active | 
Cc1cc(C(C)(C)c2ccc(OCC(O)CN3CCOCC3)c(C)c2)ccc1OCC(O)CN1CCOCC1 (stereo not drawn) |  | Not Active | 
CN1CCN(CC(O)COc2c(Br)cc(C3(c4cc(Br)c(OCC(O)CN5CCN(C)CC5)c(Br)c4)CCCC3)cc2Br)CC1 (stereo not drawn) | 24 |  | 
CC1CC(C)CN(CC(O)COc2c(Br)cc(C(C)(C)c3cc(Br)c(OCC(O)CN4CC(C)CC(C)C4)c(Br)c3)cc2Br)C1 (stereo not drawn) | 4.8 |  | inhibition [2]: 13.7%; inhibition [3]: Active; inhibition [4]: Active; Activity (PC-12 [5]): 104.2%; inhibition [6]: 17.4%; IC50 [7]: 5.57 µM; Activity (PC-12 [8]): Dose-dependent effect; IC50 (PC-12 [8]; PC-12, 48 h): 0.8 µM; Activity (PC-12 [9]): Non-toxic; inhibition [10]: Active; Activity (PC-12 [11]): 96.6%; inhibition [12]: 40.4%
CC(C)(c1ccc(OCC(O)CN2CCOCC2)cc1)c1ccc(OCC(O)CN2CCOCC2)cc1 (stereo not drawn) |  | Not Active | 
Cc1cc(C(C)(C)c2cc(C)c(OCC(O)CN3CCN(C(=O)OC(C)(C)C)CC3)c(C)c2)cc(C)c1OCC(O)CN1CCN(C(=O)OC(C)(C)C)CC1 (stereo not drawn) | 0.4 |  | IC50 [7]: 1.82 µM
Cc1cc(C(C)(C)c2cc(C)c(OCC(O)CN3CC(C)CC(C)C3)c(C)c2)cc(C)c1OCC(O)CN1CC(C)CC(C)C1 (stereo not drawn) | 8.9 |  | 
Cc1cc(C(C)(C)c2cc(C)c(OCC(O)CN3CCC4(CC3)OCCO4)c(C)c2)cc(C)c1OCC(O)CN1CCC2(CC1)OCCO2 (stereo not drawn) | 20 |  | 
Cc1cc(C2(c3cc(C)c(OCC(O)CN4CCN(C)CC4)c(C)c3)CCCC2)cc(C)c1OCC(O)CN1CCN(C)CC1 (stereo not drawn) | 56 |  | 
CCCCN(CCCC)CC(O)COc1c(Br)cc(C(C)(C)c2cc(Br)c(OCC(O)CN(CCCC)CCCC)c(Br)c2)cc1Br (stereo not drawn) | 0.27 |  | 
OC(COc1c(Br)cc(C2(c3cc(Br)c(OCC(O)CN4CCOCC4)c(Br)c3)CCCC2)cc1Br)CN1CCOCC1 (stereo not drawn) |  | Not Active | 
OC(COc1ccc(C(c2ccc(OCC(O)CN3CCOCC3)cc2)(C(F)(F)F)C(F)(F)F)cc1)CN1CCOCC1 (stereo not drawn) |  | Not Active | 
CC(C)(C)c1ccc(NCC(O)COc2c(Br)cc(C(C)(C)c3cc(Br)c(OCC(O)CNc4ccc(C(C)(C)C)cc4)c(Br)c3)cc2Br)cc1 (stereo not drawn) |  | Not Active | 
Cc1cc(C2(c3cc(C)c(OCC(O)CN4CCN(C)CC4)c(C)c3)CCCCC2)cc(C)c1OCC(O)CN1CCN(C)CC1 (stereo not drawn) | 70 |  | 
CN1CCN(CC(O)COc2ccc(C(c3ccc(OCC(O)CN4CCN(C)CC4)cc3)(C(F)(F)F)C(F)(F)F)cc2)CC1 (stereo not drawn) | 380 |  | 
Cc1cc(C2(c3cc(C)c(OCC(O)CN4CCOCC4)c(C)c3)CCCCCC2)cc(C)c1OCC(O)CN1CCOCC1 (stereo not drawn) |  | Not Active | 
Cc1cc(C(C)(C)c2cc(C)c(OCC(O)CN3CCCCCC3)c(C)c2)cc(C)c1OCC(O)CN1CCCCCC1 (stereo not drawn) | 6.2 |  | 
